# HUVEC prolif 384: blocks proliferation of human endothelial cells; viability, % at 10 µM (by protocol); AID 648; 86,000 compounds, 1.1% hits; HUVEC proliferation, CellTiter-Glo luminescence, 72 h; stronger effect = lower value;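 active = viability at or below 30%; inactive = viability above 30%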;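 note: 100% = median luminescence of DMSO-only cell control wells on each plate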
# Lung fibro prol: blocks proliferation of human lung fibroblasts; LL 47 human lung fibroblast viability, ATP luminescence; stronger effect = lower value; viability, % at 10 µM; 85,000 compounds, 1.1% hits;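 active = viability at or below 50% in the single dose screen; inactive = viability above 50%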;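 note: compound exposure lasted 72 h before the ATP readout; 100% = median luminescence of untreated cell-only wells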
#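 Material: human LL 47 lung fibroblast cells; quantity: 1,150 cells/well; medium: IMEM plus 15% FBS; doses: 0.1% DMSO in all compound wells; timing: overnight attachment after seeding, then 72 h compound exposure at 37 °C; detection: CellTiter-Glo luminescence; measure: % viability of median cell-only signal; controls: cell-only wells, no compound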
# PTEN del growth: suppresses growth of cells with PTEN deletion | HCT116 PTEN-null viability, CellTiter-Glo, 60 h; stronger effect = lower value | viability, % at 10 µM | 140,000 compounds, 1.2% hits;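 active = viability at or below a set limit, 4 SD under the median of all tested compounds, cut at about 3.7% in these data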;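 note: PTEN knockout HCT116 line with beta catenin targeted HCT116 as companion control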
# HCT116 bCat-KO: beta-catenin-lacking colon tumor cell growth suppression; HCT116 beta-catenin knockout viability, CellTiter-Glo, 60 h; stronger effect = lower value; 140,000 compounds, 1.5% hits; viability, % at 10 µM;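 active = viability at or under a set limit, the compound median less 4 SD, cut at about 6% in these data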;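 note: 0% = Hyamine 1622 control at 20 µM and 100% = untreated cell control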
# H69AR growth 86K: growth inhibitors of human H69AR lung tumor cells. 85,000 compounds, 6% hits. H69AR lung tumor viability, ATP luminescence, 72 h; stronger effect = lower value. AID 598. viability, % at 10 µM;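 active = viability at or below 40%; inactive = viability above 40%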;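 note: multidrug resistant small cell line overexpressing MRP-1 efflux transporter; 100% = mean luminescence of untreated control wells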
# Active calls of the source: *; · = not tested or not shown. Shown is part of a subset that was picked to be rich in hits.
SMILES,HUVEC prolif 384,Lung fibro prol,PTEN del growth,HCT116 bCat-KO,H69AR growth 86K
COc1cccc2c1OC[C@@H](CO)[C@H]2N(C)C(=O)Nc1ccc(Cl)cc1Cl,·,·,84,80,·
COc1cc(OC)c(/C=N/n2c(C)nnc2C)c(OC)c1,·,·,91,83,·
c1cc2c3c(cccc3c1)C(N1CCN(C3=Nc4cccc5cccc3c45)CC1)=N2,85,91,·,·,7.7*
CCc1nc(N2CCN(C(=O)c3ccco3)CC2)c2oc3ccccc3c2n1,76,94,31,42,22*
Cc1ccc(C(=O)C(NC(=O)c2ccco2)Nc2sc3c(c2C(N)=O)CCCC3)cc1 (configuration not stated),82,81,85,91,99
COC(=O)C1=C(Nc2ccc(C)cc2)C=C(C)C(C(=O)OC)C1c1cccc(OC)c1 (configuration not stated),73,60,22,23,17*
Oc1ccc(CN2CCN(c3ccccc3)CC2)c2cccnc12,89,26*,2.8*,3.0*,23*
O=C(CC(Nc1ccc(F)cc1)C(=O)O)c1ccccc1 (configuration not stated),99,108,85,78,96
c1ccc(-c2cc3c(N4CCOCC4)ncnc3s2)cc1,73,·,72,88,31*
Cc1ccc(SCc2cc(=O)[nH]c(Nc3nc(C)c4cccc(C)c4n3)n2)cc1,·,·,78,62,·
C/C(=N\OCC(=O)Nc1ccc2c(c1)OCCO2)c1ccc2c(c1)OCCO2,·,·,98,95,·
Cc1cc(C)n(CC(O)Cn2c3ccc(Br)cc3c3cc(Br)ccc32)c(=O)n1 (configuration not stated),21*,96,53,79,92
CCNc1nc(NC(C)C)nc(N(C#N)CCOc2ccccc2)n1,93,88,76,82,27*
CCOc1ccc(S(=O)(=O)NCc2ccc(OC)cc2)c2cccnc12,86,107,98,96,98
N#Cc1c(C(F)(F)F)cc(-c2ccccc2)nc1SCc1nc(N)nc(N2CCOCC2)n1,63,75,48,61,21*
COc1ccccc1-c1nnc2sc(-c3cc4ccccc4o3)nn12,49,49*,12,14,31*
Cc1nccn1-c1cc(C(C)(C)C)nc2c(-c3ccccc3)cnn12,·,·,89,84,·
c1ccc2c(c1)[nH]c1c(N3CCC4(CC3)OCCO4)ncnc12,77,89,53,52,39*
CCN(Cc1ccccc1)S(=O)(=O)c1ccc2oc(C(=O)O)c(C)c2c1,89,101,108,97,92
CCOc1ccccc1C(=O)N1CCN(c2cccc(Cl)c2)CC1,30,57,15,20,31*
CC1=NOC(=O)/C1=C\c1ccc(-c2cccc(Cl)c2)o1,42,8.0*,3.7*,1.1*,1.1*
COc1ccc(N2C(=O)[C@@H]3[C@H](C2=O)[C@H]2c4ccccc4C=CN2[C@@H]3C(C)=O)cc1,·,·,93,92,·
Cc1c(C(=O)N/N=C/C(C)C)[nH]c2c([N+](=O)[O-])cccc12,·,·,16,14,·
Nc1c(C(=O)NCc2ccco2)c2nc3ccccc3nc2n1CCc1ccc(F)cc1,34,83,26,28,4.0*
COc1ccc(/C=C/C(=O)NC(=S)NNC(=O)c2ccco2)cc1,43,63,43,36,31*
SMILES,HUVEC prolif 384,Lung fibro prol,PTEN del growth,HCT116 bCat-KO,H69AR growth 86K
Cc1sc2nc(SCC(=O)c3cccs3)n(Cc3ccco3)c(=O)c2c1C,24*,84,73,81,59
O=C(NCC1CCCO1)C(c1cccs1)N(Cc1cccs1)C(=O)Cn1nnc(-c2cccs2)n1 (configuration not stated),94,103,71,76,83
Cc1ccc(C(=O)OCn2ncc(Cl)c(Cl)c2=O)cc1,·,·,1.2*,1.0*,·
CCOC(=O)c1c(C)oc2c1c(C=NCc1ccccn1)c(O)c1ccccc12,48,92,5,18,27*
O=C(NCC1CCCO1)C(c1ccc(F)cc1)N(Cc1ccc(F)cc1)C(=O)Cn1nnc(-c2cccs2)n1 (configuration not stated),88,94,66,94,40*
O=C(Oc1ccc(F)cc1C(=O)/C=C/c1cccs1)c1cccc([N+](=O)[O-])c1,60,64,50,60,3.0*
CC(=O)N(Cc1ccc(F)cc1)C1=C(NCCc2ccccc2)C(=O)c2ccccc2C1=O,4.3*,1.8*,2.3*,1.9*,1.2*
Cc1ccc(S(=O)(=O)NC(N)=NCCc2ccc(Cl)cc2)cc1C,·,·,95,90,·
C/C(=N\NC(=O)c1ccn(C)n1)c1cccc(NC(=O)c2ccc(C)s2)c1,·,·,94,89,·
CCOC(=O)Nc1oc2ccccc2c(=O)c1C,86,93,94,96,95
CCOC(=O)N1CCN(C(=O)c2ccc(C)c(S(=O)(=O)Nc3cccc(C)c3C)c2)CC1,85,82,80,85,40*
CN(c1ccccc1)c1ccc(/C=N/NC(=O)CC#N)cc1,·,·,88,100,·
COc1ccc(N2C(=O)C3ON(C4SC(=S)N(C)C4(C)C)C(c4ccc(Cl)cc4)C3C2=O)cc1 (configuration not stated),·,·,90,87,·
Cc1ccc(C)c(NC(=O)C2CCCN2/C=C/C(=O)C(F)(F)F)c1 (configuration not stated),·,·,93,89,·
Oc1ccccc1CNc1nc2ccccc2n1CCN1CCCCC1,91,94,62,57,66
Cc1ccc2nc(-c3cccc(NC(=O)c4ccco4)c3)[nH]c2c1,60,·,64,75,21*
O=C(Nc1ccccc1Cl)c1ccccc1Cc1ccccc1,·,·,83,69,·
COc1cc(C(=O)N2CCN(c3ccc([N+](=O)[O-])cc3)CC2)ccc1OCc1c(C)noc1C,110,99,71,67,38*
Cc1cc(C(=O)O)c2ccccc2n1,98,101,93,118,101
CCN(C(=O)COC(=O)/C=C/c1ccc(O)c(OC)c1)C1CCS(=O)(=O)C1 (configuration not stated),·,·,95,88,·
COc1ccc(C2CC(c3cccs3)=Nc3ccccc3S2)cc1 (configuration not stated),77,89,24,26,17*
CC(=O)C1=C(C)NC(SCC(=O)c2ccccc2)=C(C#N)C1c1ccco1 (configuration not stated),72,·,51,64,63
CCC(C)(C)n1nnnc1C(c1cc2cc(C)cc(C)c2[nH]c1=O)N1CCN(Cc2ccc3c(c2)OCO3)CC1 (configuration not stated),93,25*,67,71,8.6*
CC(=O)Nc1nc2cc3c(cc2s1)OCO3,98,95,79,99,93
CC1=C(C(=O)OCc2ccc3c(c2)OCO3)C(c2ccc(Cl)cc2)NC(=O)N1 (configuration not stated),27*,53,14,14,29*
SMILES,HUVEC prolif 384,Lung fibro prol,PTEN del growth,HCT116 bCat-KO,H69AR growth 86K
CCc1nc(SCC(=O)Nc2cc(C)on2)c2c(C)c(C)sc2n1,88,87,96,105,90
C=CCn1c(COc2ccc3c(c2)CCCC3)nnc1SCC(=O)Nc1cccc(SC)c1,·,·,78,92,·
CCn1nc(C)c(/C=N/NC(=S)Nc2ccc(Cl)cc2Cl)c1C,·,·,3.8*,10,·
O=C(COC(=O)Cc1ccc(S(=O)(=O)N2CCCCC2)s1)Nc1ccc2c(c1)OCO2,92,103,101,102,25*
CCOC(=O)Cc1csc(NC(=O)CCCCCN2C(=O)c3ccccc3C2=O)n1,114,96,100,91,98
COc1cccc(CNCCc2c[nH]c3ccccc23)c1OCc1ccc(F)cc1,·,·,1.2*,1.4*,·

# Screens: PubChem, SRMLSC
